Results from different studies.
Compare with care: the assays were run in different laboratories.
Target: Carbonic anhydrase 2 (CA2, Homo sapiens, UniProt P00918)
Read-out: enzyme activity
Mode: inhibitor

OC1CCN(c2ccc(/C=N/NC(=S)Nc3ccc(F)cc3)cc2)CC1
IC50 (absorbance): 255 nM

CN(C)CCC(c1ccccc1)c1ccccn1 (stereo not drawn)
IC50 (absorbance; pH 7.4): 22200 nM

NS(=O)(=O)c1ccc(Nc2nc(-c3cc4cc(Br)ccc4oc3=O)cs2)c(Br)c1
IC50 (absorbance): 5860 nM

O=c1[nH]c(=O)n([C@H]2C[C@H](O)[C@@H](CO)O2)cc1/C=C/Br
IC50 (absorbance; pH 7.4): 11800 nM

CC(C)(C)CCC(=O)Nc1nnc(S(N)(=O)=O)s1
Ki (stopped-flow): 10.2 nM

OC1CCN(c2ccc(/C=N/NC(=S)Nc3cccc(Cl)c3Cl)cc2)CC1
IC50 (absorbance): 267 nM

Cn1cnc([N+](=O)[O-])c1Sc1ncnc2nc[nH]c12
IC50 (absorbance; pH 7.4): 20600 nM

Cc1ccccc1C(=O)Nc1nnc(S(N)(=O)=O)s1
Ki (stopped-flow): 25.6 nM

OC(Cn1cncn1)(Cn1cncn1)c1ccc(F)cc1F
IC50 (absorbance; pH 7.4): 12500 nM

OC1CCN(c2ccc(/C=N/NC(=S)NCc3ccccc3)cc2)CC1
IC50 (absorbance): 504 nM

NS(=O)(=O)c1cnc(NC(=O)CCc2ccccc2)s1
Ki (stopped-flow): 98.7 nM

OC1CCN(c2ccc(/C=N/NC(=S)NCc3ccc(Cl)cc3)cc2)CC1
IC50 (absorbance): 374 nM

O=C(O)COCCN1CCN(C(c2ccccc2)c2ccc(Cl)cc2)CC1 (stereo not drawn)
IC50 (absorbance; pH 7.4): 15200 nM

OC1CCN(c2ccc(/C=N/NC(=S)Nc3ccccc3)cc2)CC1
IC50 (absorbance): 507 nM

NCCCC(=O)Nc1nnc(S(N)(=O)=O)s1
Ki (stopped-flow): 65.7 nM
